Experimental data published in ChEMBL document CHEMBL5058577, “EUbOPEN Chemogenomics Library 2 (Multiplex)” (2022).

Tested on: HEK-293T
Assay: Multiplex assay against HEK293T
Format: toxicity, cell-based
Conditions: human
How it was run: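 Tubulin, mitochondrial-mass and membrane-permeability phenotypes are per cents of healthy-nucleus cells. Cells were gated by CellPathfinder machine learning into Hoechst high-intensity objects or normal cells, normal cells into healthy, pyknosed or fragmented nuclei, and pyknosed cells into mitotic or apoptotic. Before that, live cells stained at seeding with Hoechst33342, BioTracker Green Microtubule Cytoskeleton Dye, MitoTracker Red and Annexin V Alexa Fluor 680 were imaged on a CQ1 microscope at 37°C and 5% CO2 after compound addition.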

[1] = 12 h, 1 µM, compound concentration 1 uM, replicate 1
[2] = 12 h, 1 µM, compound concentration 1 uM, replicate 2
[3] = 12 h, 10 µM, compound concentration 10 uM, replicate 1
[4] = 12 h, 10 µM, compound concentration 10 uM, replicate 2
[5] = 24 h, 1 µM, compound concentration 1 uM, replicate 1
[6] = 24 h, 1 µM, compound concentration 1 uM, replicate 2
[7] = 24 h, 10 µM, compound concentration 10 uM, replicate 1
[8] = 24 h, 10 µM, compound concentration 10 uM, replicate 2
[9] = 48 h, 1 µM, compound concentration 1 uM, replicate 1
[10] = 48 h, 1 µM, compound concentration 1 uM, replicate 2
[11] = 48 h, 10 µM, compound concentration 10 uM, replicate 1
[12] = 48 h, 10 µM, compound concentration 10 uM, replicate 2

SMILES: COC(c1ccccc1)(c1ccccc1)[C@H](Oc1nc(C)cc(C)n1)C(=O)O [AMBRISENTAN]
- Population Apoptotic (%) [1]: 38%
- Population Fragmented Nuclei (%) [1]: 7%
- Population Healthy Nuclei (%) [1]: 75%
- Population Hoechst High Intensity Objects (%) [1]: 6%
- Population Membrane Permeable-Phenotype (%) [1]: 0%
- Population Mitochondria Different-Phenotype (%) [1]: 53%
- Population Mitotic Cells (%) [1]: 61%
- Population Normal (%) [1]: 93%
- Population Pyknosed Nuclei (%) [1]: 16%
- Population Tubulin-Different-Phenotype (%) [1]: 30%
- Total Cell Count [1]: 249
- Population Healthy Nuclei (%) [2]: 81%
- Population Hoechst High Intensity Objects (%) [2]: 11%
- Population Mitochondria Different-Phenotype (%) [2]: 63%
- Population Normal (%) [2]: 88%
- Population Pyknosed Nuclei (%) [2]: 10%
- Population Tubulin-Different-Phenotype (%) [2]: 23%
- Total Cell Count [2]: 326
- Population Apoptotic (%) [3]: 33%
- Population Fragmented Nuclei (%) [3]: 8%
- Population Healthy Nuclei (%) [3]: 76%
- Population Hoechst High Intensity Objects (%) [3]: 6%
- Population Membrane Permeable-Phenotype (%) [3]: 0%
- Population Mitochondria Different-Phenotype (%) [3]: 47%
- Population Mitotic Cells (%) [3]: 66%
- Population Normal (%) [3]: 93%
- Population Pyknosed Nuclei (%) [3]: 15%
- Population Tubulin-Different-Phenotype (%) [3]: 23%
- Total Cell Count [3]: 383
- Population Apoptotic (%) [4]: 56%
- Population Fragmented Nuclei (%) [4]: 5%
- Population Healthy Nuclei (%) [4]: 80%
- Population Hoechst High Intensity Objects (%) [4]: 13%
- Population Mitochondria Different-Phenotype (%) [4]: 57%
- Population Mitotic Cells (%) [4]: 43%
- Population Normal (%) [4]: 86%
- Population Pyknosed Nuclei (%) [4]: 14%
- Population Tubulin-Different-Phenotype (%) [4]: 18%
- Total Cell Count [4]: 262
- Population Apoptotic (%) [5]: 37%
- Population Fragmented Nuclei (%) [5]: 9%
- Population Healthy Nuclei (%) [5]: 76%
- Population Hoechst High Intensity Objects (%) [5]: 4%
- Population Membrane Permeable-Phenotype (%) [5]: 1%
- Population Mitochondria Different-Phenotype (%) [5]: 30%
- Population Mitotic Cells (%) [5]: 62%
- Population Normal (%) [5]: 95%
- Population Pyknosed Nuclei (%) [5]: 14%
- Population Tubulin-Different-Phenotype (%) [5]: 19%
- Total Cell Count [5]: 313
- Population Apoptotic (%) [6]: 43%
- Population Healthy Nuclei (%) [6]: 82%
- Population Hoechst High Intensity Objects (%) [6]: 7%
- Population Membrane Permeable-Phenotype (%) [6]: 0%
- Population Mitochondria Different-Phenotype (%) [6]: 39%
- Population Mitotic Cells (%) [6]: 56%
- Population Normal (%) [6]: 92%
- Population Pyknosed Nuclei (%) [6]: 8%
- Population Tubulin-Different-Phenotype (%) [6]: 16%
- Total Cell Count [6]: 404
- Population Apoptotic (%) [7]: 30%
- Population Fragmented Nuclei (%) [7]: 10%
- Population Healthy Nuclei (%) [7]: 73%
- Population Hoechst High Intensity Objects (%) [7]: 4%
- Population Membrane Permeable-Phenotype (%) [7]: 0%
- Population Mitochondria Different-Phenotype (%) [7]: 34%
- Population Mitotic Cells (%) [7]: 69%
- Population Normal (%) [7]: 95%
- Population Pyknosed Nuclei (%) [7]: 15%
- Population Tubulin-Different-Phenotype (%) [7]: 18%
- Total Cell Count [7]: 441
- Population Apoptotic (%) [8]: 44%
- Population Fragmented Nuclei (%) [8]: 8%
- Population Healthy Nuclei (%) [8]: 78%
- Population Hoechst High Intensity Objects (%) [8]: 12%
- Population Mitochondria Different-Phenotype (%) [8]: 41%
- Population Mitotic Cells (%) [8]: 55%
- Population Normal (%) [8]: 87%
- Population Pyknosed Nuclei (%) [8]: 12%
- Population Tubulin-Different-Phenotype (%) [8]: 17%
- Total Cell Count [8]: 318
- Population Apoptotic (%) [9]: 27%
- Population Fragmented Nuclei (%) [9]: 17%
- Population Healthy Nuclei (%) [9]: 72%
- Population Hoechst High Intensity Objects (%) [9]: 2%
- Population Membrane Permeable-Phenotype (%) [9]: 3%
- Population Mitochondria Different-Phenotype (%) [9]: 22%
- Population Mitotic Cells (%) [9]: 72%
- Population Normal (%) [9]: 97%
- Population Pyknosed Nuclei (%) [9]: 10%
- Population Tubulin-Different-Phenotype (%) [9]: 13%
- Total Cell Count [9]: 600
- Population Apoptotic (%) [10]: 40%
- Population Fragmented Nuclei (%) [10]: 12%
- Population Healthy Nuclei (%) [10]: 80%
- Population Hoechst High Intensity Objects (%) [10]: 3%
- Population Membrane Permeable-Phenotype (%) [10]: 0%
- Population Mitochondria Different-Phenotype (%) [10]: 23%
- Population Mitotic Cells (%) [10]: 59%
- Population Normal (%) [10]: 96%
- Population Pyknosed Nuclei (%) [10]: 7%
- Population Tubulin-Different-Phenotype (%) [10]: 10%
- Total Cell Count [10]: 605
- Population Apoptotic (%) [11]: 26%
- Population Fragmented Nuclei (%) [11]: 14%
- Population Healthy Nuclei (%) [11]: 77%
- Population Hoechst High Intensity Objects (%) [11]: 2%
- Population Membrane Permeable-Phenotype (%) [11]: 1%
- Population Mitochondria Different-Phenotype (%) [11]: 18%
- Population Mitotic Cells (%) [11]: 73%
- Population Normal (%) [11]: 97%
- Population Pyknosed Nuclei (%) [11]: 8%
- Population Tubulin-Different-Phenotype (%) [11]: 13%
- Total Cell Count [11]: 711
- Population Apoptotic (%) [12]: 53%
- Population Healthy Nuclei (%) [12]: 79%
- Population Hoechst High Intensity Objects (%) [12]: 7%
- Population Membrane Permeable-Phenotype (%) [12]: 0%
- Population Mitochondria Different-Phenotype (%) [12]: 27%
- Population Mitotic Cells (%) [12]: 46%
- Population Normal (%) [12]: 92%
- Population Pyknosed Nuclei (%) [12]: 5%
- Population Tubulin-Different-Phenotype (%) [12]: 15%
- Total Cell Count [12]: 480
